Published values pooled from the literature.
Compare with care: the assays were run in different laboratories.

SMILES	system	conditions	clearance
COc1ccc2cc(CCC[18F])ccc2c1	male BALB/c mouse, plasma	intravenous	0.25 mL/min
CNCCN(C)c1cc(C#N)cc(CCc2cc(C)cc(N)n2)c1	male BALB/c mouse, brain	intravenous, 2 mg/kg	21 mL/min/kg
O=C(CS(=O)(=O)O)Nc1ccc(N2CCOCC2)c(Br)c1	CD-1 mouse, blood	intravenous, 2 mg/kg	62 mL/min/kg
Cc1noc(C)c1-c1ccc2nc(-c3cnn(CC(C)(C)O)c3)nc(N3CCOC[C@@H]3c3ccccc3)c2c1	CD-1 mouse, plasma	intravenous, 2 mg/kg	7.3 mL/min/kg
CNC(=O)c1cc(OC)cc2c(N3CCc4c(cc(Cn5ccnc5)cc4-c4cn(C)nc4C(F)(F)F)C3=O)ccnc12	male CD-1 mouse, plasma	intravenous, 3 mg/kg	15 mL/min/kg
CN(C)C/C=C/C(=O)Nc1ccc(O[C@@H]2CCC[C@@H](Nc3ncc(Cl)c(-c4c[nH]c5ccccc45)n3)C2)cc1	male Swiss mouse, plasma	intravenous, 3 mg/kg	24.9 mL/min/kg
CCc1cc(C(=O)NC)c2nccc(N3CCc4c(cc(Cn5ccnc5)cc4-c4cn(C)nc4C(F)(F)F)C3=O)c2c1	male CD-1 mouse, plasma	intravenous, 3 mg/kg	12 mL/min/kg
CC[C@H](C)[C@@H]1NC(=O)[C@@](C)(NC(=O)[C@H](CCCNC(=N)N)NC(=O)[C@H](CC(C)C)NC(=O)[C@@H](NC(=O)[C@H](CCC(N)=O)NC(=O)[C@H](CC(C)C)NC(C)=O)[C@@H](C)O)CCCC=CCCC[C@@](C)(C(=O)N[C@@H](CC(C)C)C(=O)N[C@@H](Cc2ccc3ccccc3c2)C(N)=O)NC(=O)[C@H](CCCNC(=N)N)NC(=O)[C@H](CCC(N)=O)NC1=O	male BALB/c mouse, plasma	intravenous, 5 mg/kg	0.662 mL/min/kg
Nc1ncc(-c2ccncc2)nc1Nc1ccc2[nH]ccc2c1	male C57BL/6 mouse, plasma	intravenous, 5 mg/kg	112 mL/min/kg
COc1nc(-c2cc(C)c(N[C@@H](C)c3c(F)cc(F)cc3F)nn2)ccc1-n1cnc(C)c1	male CD-1 mouse, plasma	intravenous, 1 mg/kg, single dose	6.33 mL/min/kg
Cc1c(Br)cc(NC(=O)NS(=O)(=O)O)cc1Br	CD-1 mouse, blood	intravenous, 2 mg/kg	5.65 mL/min/kg
CN(C)c1ccc(-c2cc(=O)c3ccc(O)c(O)c3o2)cc1	mouse, plasma	intravenous, 1 mg/kg	168 mL/min/kg
COc1ccc2nccc(N3CCc4c(cc(Cn5ccnc5)cc4-c4cn(C)nc4C(F)(F)F)C3=O)c2c1	male CD-1 mouse, plasma	intravenous, 3 mg/kg	27 mL/min/kg
OC[C@H]1O[C@@H](c2ccc(Cl)c(Cc3ccc(O[C@H]4CCOC4)cc3)c2)[C@H](O)[C@@H](O)[C@@H]1O	CD-1 mouse, plasma	intravenous, 5 mg/kg	51.6 mL/min/kg
CC(C)c1cnn2c(NCc3ccccc3)cc(NC[C@H]3CCNC[C@@H]3O)nc12	male CD-1 mouse, plasma	intravenous, 10 mg/kg	78 mL/min/kg
NC(=S)NN=Cc1ncccc1N	female C57BL/6 mouse, plasma	intravenous, 20 mg/kg	13.8 mL/min/kg
CC(C)(Oc1cccc(N2CCC[C@@H](C(=O)N(Cc3ccc(-c4cn[nH]c4)cc3)C3CC3)C2)c1)C(=O)N1CCNCC1.Cl	male C57BL/6 mouse, plasma	intravenous, 1 mg/kg	44.2 mL/min/kg
O=C1C2N=CN3C(NCc4c(F)ccc5c4CCO5)=NC=C(c4cnc(C(F)(F)F)cc4CN1CC(F)F)C23 (stereo not shown)	male CD-1 mouse, plasma	intravenous, 2 mg/kg	0.59 mL/min/kg
CC(C)(C)c1ccc(O)c(CN(Cc2cc(C(C)(C)C)ccc2O)C2CCC(NC(N)=O)CC2)c1 (stereo not shown)	male C57BL/6 mouse, plasma	oral, 10 mg/kg, single dose	32.3 mL/min/kg
